Assays:
Homo sapiens [1] = species on record: Homo sapiens; test: Toxicity in malaria patient assessed as vomiting on day 1 after treatment at quartile 1 of compound concentration; format: organism-based; details: in vivo
In short: (§1)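 Mothers or guardians were questioned at each follow-up visit about the child's symptoms and drug intake. Children were grouped into quartiles by whole-blood chloroquine concentration 1 day after the end of treatment. Symptom frequency is given as n/N (%), and vomiting duration in days. Trend across quartiles was tested with the nonparametric test for trend.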

Homo sapiens [2] = species on record: Homo sapiens; test: Toxicity in malaria patient assessed as diarrhea on day 1 after treatment at quartile 3 of compound concentration; format: organism-based; details: in vivo; in short: as §1
Homo sapiens [3] = species on record: Homo sapiens; test: Toxicity in malaria patient assessed as duration of vomiting at quartile 2 of compound concentration; format: organism-based; details: in vivo; in short: as §1
Homo sapiens [4] = species on record: Homo sapiens; test: Toxicity in malaria patient assessed as vomiting on day 1 after treatment at quartile 3 of compound concentration; format: organism-based; details: in vivo; in short: as §1
Homo sapiens [5] = species on record: Homo sapiens; test: Toxicity in malaria patient assessed as duration of vomiting at quartile 4 of compound concentration; format: organism-based; details: in vivo; in short: as §1
[6] = Drug level in malaria patient whole blood on day 14; format: ADME, tissue-based; details: human, read-out: Drug uptake
In short: (§2)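 Observational study of 102 children in Guinea-Bissau given chloroquine unsupervised under routine prescribing, usually split into two to three daily doses of 6.6 mg kg−1. Whole blood was drawn 1, 4 and 14 days after the last reported dose for chloroquine and desethylchloroquine analysis. Values are medians with interquartile range, in nM.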

Homo sapiens [7] = species on record: Homo sapiens; test: Toxicity in malaria patient assessed as vomiting on day 1 after treatment at quartile 4 of compound concentration; format: organism-based; details: in vivo; in short: as §1
Homo sapiens [8] = species on record: Homo sapiens; test: Toxicity in malaria patient assessed as duration of vomiting at quartile 3 of compound concentration; format: organism-based; details: in vivo; in short: as §1
Homo sapiens [9] = species on record: Homo sapiens; test: Toxicity in malaria patient assessed as duration of vomiting at quartile 1 of compound concentration; format: organism-based; details: in vivo; in short: as §1
Homo sapiens [10] = species on record: Homo sapiens; test: Toxicity in malaria patient assessed as diarrhea on day 1 after treatment at quartile 1 of compound concentration; format: organism-based; details: in vivo; in short: as §1
[11] = Plasma protein binding in healthy human; format: ADME, cell-free; details: read-out: PPB
[12] = Drug level in malaria patient whole blood on day 1; format: ADME, tissue-based; details: human, read-out: Drug uptake; in short: as §2
[13] = Volume of distribution in malaria patient; format: ADME, organism-based; details: human, in vivo
[14] = Drug level in malaria patient whole blood on day 4; format: ADME, tissue-based; details: human, read-out: Drug uptake; in short: as §2
Homo sapiens [15] = species on record: Homo sapiens; test: Toxicity in malaria patient assessed as diarrhea on day 1 after treatment at quartile 2 of compound concentration; format: organism-based; details: in vivo; in short: as §1
Homo sapiens [16] = species on record: Homo sapiens; test: Toxicity in malaria patient assessed as vomiting on day 1 after treatment at quartile 2 of compound concentration; format: organism-based; details: in vivo; in short: as §1
Homo sapiens [17] = species on record: Homo sapiens; test: Toxicity in malaria patient assessed as diarrhea on day 1 after treatment at quartile 4 of compound concentration; format: organism-based; details: in vivo; in short: as §1
[18] = Drug level in malaria patient whole blood assessed as desethychloroquine level on day 4; format: ADME, tissue-based; details: human, read-out: Drug uptake; in short: as §2
[19] = Drug level in malaria patient whole blood assessed as desethychloroquine level on day 14; format: ADME, tissue-based; details: human, read-out: Drug uptake; in short: as §2
[20] = Drug level in malaria patient whole blood assessed as desethychloroquine level on day 1; format: ADME, tissue-based; details: human, read-out: Drug uptake; in short: as §2

concentration [6]	fraction unbound [11]	concentration [12]	Vd [13]	concentration [14]	concentration [18]	concentration [19]	concentration [20]	SMILES	Activity (Homo sapiens [1])	Activity (Homo sapiens [2])	Time (Homo sapiens [3])	Activity (Homo sapiens [4])	Time (Homo sapiens [5])	Activity (Homo sapiens [7])	Time (Homo sapiens [8])	Time (Homo sapiens [9])	Activity (Homo sapiens [10])	Activity (Homo sapiens [15])	Activity (Homo sapiens [16])	Activity (Homo sapiens [17])
204 nM	0.5	894 nM	> 100 L/kg	626 nM				CCN(CC)CCCC(C)Nc1ccnc2cc(Cl)ccc12 (stereo not given) [CHLOROQUINE]	25%	33%	1.1 days	14%	0.5 days	8%	0.5 days	1.4 days	42%	64%	24%	21%
					446 nM	181 nM	638 nM	CCNCCCC(C)Nc1ccnc2cc(Cl)ccc12 (stereo not given) [DESETHYLCHLOROQUINE]												

Source: ChEMBL document CHEMBL1649116, “Chloroquine is grossly overdosed and overused but well tolerated in Guinea-bissau” (Antimicrob Agents Chemother, 2009)
